In the library only some 4.5% were active in any assay of this set; here they are far more common.
TAAR1 antagonist – antagonists of human TAAR1. CHO RD-HGA16 TAAR1, Fluo-8 calcium fluorescence, antagonist. inhibition, % at 3 µM. 360,000 tested, 1.5% active. Q96RJ0;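 active = inhibition above a per-plate cutoff, the mean inhibition of test compounds on that plate plus 3 SD, cut at about 49% in these data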;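 also: 0% = DMSO plus EC80 beta-PEA response and 100% = DMSO alone without agonist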
Target sequence (Q96RJ0 whole entry, looked up): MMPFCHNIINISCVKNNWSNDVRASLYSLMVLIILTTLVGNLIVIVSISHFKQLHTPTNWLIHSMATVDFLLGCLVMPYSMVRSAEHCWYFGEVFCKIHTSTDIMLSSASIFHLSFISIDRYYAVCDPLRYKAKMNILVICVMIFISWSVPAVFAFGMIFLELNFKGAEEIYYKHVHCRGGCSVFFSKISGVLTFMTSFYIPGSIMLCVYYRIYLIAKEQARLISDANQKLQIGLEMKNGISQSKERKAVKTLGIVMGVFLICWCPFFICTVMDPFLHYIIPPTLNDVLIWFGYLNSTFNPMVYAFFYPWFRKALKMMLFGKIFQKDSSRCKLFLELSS
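System: CHO RD-HGA16 cells bearing hTAAR1. Reagent: EC80 β-phenethylamine stimulus. Schedule: seeding 17-24 h prior, 75-min 37 °C, 30-min RT dye loading. Signal: Fluo-8 intracellular calcium dye fluorescence, real-time kinetic reads. Read-out: % inhibition from peak post-agonist over basal fluorescence ratio. Benchmarks: vehicle wells and EC80 agonist wells. Replicates: n of 1.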
OX1R antag-1 – antagonists of human orexin 1 receptor | CHO/OX1R cells, Fluo-8 calcium fluorescence, orexin A | inhibition, % at 5 µM | O43613 | 330,000 tested, 0.43% active;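 active = inhibition above its plate's threshold, mean inhibition of all tested compounds on the plate plus 3 SD, cut at about 37% in these data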;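 also: 0% = orexin A challenge wells and 100% = SB-334867-A antagonist wells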
Target sequence (O43613 whole entry, looked up): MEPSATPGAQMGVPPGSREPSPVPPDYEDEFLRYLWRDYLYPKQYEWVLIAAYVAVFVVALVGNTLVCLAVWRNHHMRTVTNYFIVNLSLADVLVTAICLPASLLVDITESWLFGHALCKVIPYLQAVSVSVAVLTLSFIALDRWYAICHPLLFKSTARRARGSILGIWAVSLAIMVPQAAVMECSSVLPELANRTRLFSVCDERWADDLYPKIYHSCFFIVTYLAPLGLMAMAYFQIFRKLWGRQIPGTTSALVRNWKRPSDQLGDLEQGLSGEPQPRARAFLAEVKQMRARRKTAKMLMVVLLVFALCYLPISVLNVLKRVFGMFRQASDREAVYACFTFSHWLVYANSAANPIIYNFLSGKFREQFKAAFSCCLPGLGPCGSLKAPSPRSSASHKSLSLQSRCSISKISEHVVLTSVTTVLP
OX1R antag-2 – antagonists of human orexin 1 receptor (OX1R); inhibition, % at 6.6 µM; OX1R-expressing cells, FRET antagonist read-out; 330,000 tested, 1.8% active; O43613; in the data active = inhibition mostly above about 38%, no sharp cut-off; inactive = mostly below about 40%;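 also: 0% = agonist challenge alone and 100% = reference antagonist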
TAAR1 ag – human TAAR1 agonism | Q96RJ0 | CHO RD-HGA16 TAAR1, Fluo-8 calcium fluorescence; vehicle wells 0%, saturating PEA agonist 100% | activation, % at 3 µM | 360,000 tested, 0.99% active;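 active = activation above the mean activation of all test compounds in the run plus 3 SD, cut at about 38% in these data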
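Assay system: CHO-derived RD-HGA16 cells with stable Gα16 and human TAAR1; timing: 17-24 h seeding, 75 min 37 °C dye, 30 min RT; read-out: % activation from peak over basal fluorescence ratio, DMSO-to-PEA scaled; measured by: kinetic Fluo-8 calcium fluorescence; benchmarks: low control DMSO, high control PEA (EC100); doses: 3 µM single concentration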
GPR7 antagonist – antagonists of human GPR7 (neuropeptides B/W receptor 1); P48145; GPR7-expressing cells, fluorescence antagonist assay; inhibition, % at 4.4 µM; 290,000 tested, 1.1% active; AID 1861; in the data active = inhibition above about 16%, passing the limit was not always enough;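 also: cells stimulated with the agonist NPW; 0% = agonist with vehicle and 100% = vehicle without agonist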
CHO parental Ca – counter-screen for OX1R antagonists: effect in parental CHO cells. 330,000 tested, 0.63% active. inhibition, % at 5.6 µM. parental CHO-K1, ATP-induced calcium, Fluo-8 fluorescence;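 active = inhibition above that plate's mean sample inhibition plus 3 SD, cut at about 26% in these data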;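 also: 0% = ATP-challenged DMSO wells and 100% = DMSO wells without ATP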
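Test system: untransfected parental CHO cell line; also added: ATP stimulus; dosing: 5.6 µM, single dose; signal: calcium-sensitive Fluo-8 fluorescence; measure: percent inhibition of ATP-evoked calcium rise, normalized to controls; benchmarks: low control ATP plus DMSO, high control DMSO only; replication: one well per compound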
An asterisk follows results filed as active.

Results for CCN1CCN(CCNC(=O)c2ccc(/C=C3/Sc4ccccc4N(Cc4cccc(Cl)c4)C3=O)cc2)CC1 ?
TAAR1 antagonist: 56.0*; OX1R antag-1: 7.2; OX1R antag-2: 14.2; TAAR1 ag: 36.3; GPR7 antagonist: 12.7; CHO parental Ca: -6.7

How did COc1cc(CNCC(C)C)cc(Br)c1OCC(=O)Nc1ccccc1 do in these assays?
TAAR1 antagonist: 5.2; OX1R antag-1: -14.8; OX1R antag-2: 4.0; TAAR1 ag: 17.0; GPR7 antagonist: 18.3*; CHO parental Ca: -20.7

What do the screens show for `CC(C)Oc1ccc(F)cc1-c1cc(C(=O)Nc2ccccc2)[nH]n1`?
TAAR1 antagonist: 50.1*; TAAR1 ag: 4.0

How did CCOc1ccc(NC(=O)CSc2nc(=O)n(CCCN3CCOCC3)c3c2CCC3)cc1 do in these assays?
TAAR1 antagonist: -3.2; OX1R antag-1: -21.4; OX1R antag-2: 15.1; TAAR1 ag: 0.7; CHO parental Ca: -17.0

What do the screens show for `Cc1ccc(S(=O)(=O)N2CCN(C(=O)COC(=O)CNC(=O)c3ccccc3F)CC2)c(C)c1`?
TAAR1 antagonist: -1.9; TAAR1 ag: 1.3

What do the screens show for `CN1CCN(C(=O)c2ccc(CSc3ccc(Cl)cc3)cc2)CC1`?
TAAR1 antagonist: 11.0; OX1R antag-1: 3.7; OX1R antag-2: 28.4; TAAR1 ag: 7.2; GPR7 antagonist: -0.9; CHO parental Ca: 20.1

How did COc1ccc(NC(=O)/C(Cl)=C(/Cl)S(=O)(=O)Cc2ccc(C)cc2)cn1 do in these assays?
GPR7 antagonist: 24.1*

Results for CC(C)CC(N)c1csc(NC(=O)Nc2ccccc2Cc2ccccc2)n1 (centres undefined) ?
TAAR1 antagonist: 20.1; TAAR1 ag: 26.2

Results for CN(C)S(=O)(=O)N1CCN(c2ccc([N+](=O)[O-])c(N3CCCCC3)c2)CC1 ?
TAAR1 antagonist: 9.9; OX1R antag-1: -19.3; OX1R antag-2: 22.9; TAAR1 ag: 0.0; GPR7 antagonist: -13.2; CHO parental Ca: -19.1

Results for CCCCCCC[C@@H](C/C=C/CCC(=O)N(C)C/C(=C/Cl)C/C(=C\C(=O)N1C[C@H](O)CC1=O)OC)OC ?
TAAR1 antagonist: 49.7*; OX1R antag-1: 1.8; OX1R antag-2: 12.6; TAAR1 ag: 5.1; CHO parental Ca: 41.2*

How did CCc1nc2sc3c(c2c(=O)n1NC(=O)CCl)CCCC3 do in these assays?
TAAR1 antagonist: -1.8; OX1R antag-1: -13.2; OX1R antag-2: 10.0; TAAR1 ag: 3.7; GPR7 antagonist: -11.3; CHO parental Ca: -6.1

What do the screens show for `COc1cc(Cl)c(NC2=CC(=O)C(=O)c3ccccc32)c(OC)c1`?
TAAR1 antagonist: 0.0; OX1R antag-1: -8.6; OX1R antag-2: 33.0*; TAAR1 ag: 1.3; CHO parental Ca: -16.7

What do the screens show for `CC(Oc1cccc(Cl)c1)C(=O)Nc1ccc(S(=O)(=O)NC2=NCCCCC2)cc1` (centres undefined)?
TAAR1 antagonist: 12.5; OX1R antag-1: 6.7; OX1R antag-2: 4.9; TAAR1 ag: 40.4*; CHO parental Ca: 11.4

Results for O=C(NC1CCCC1)c1nc(-c2ccco2)oc1-c1ccccc1 ?
TAAR1 antagonist: -11.1; TAAR1 ag: -1.1

What do the screens show for `CCCC(=O)OCCNc1cc(SCc2ccco2)c2nonc2c1[N+](=O)[O-]`?
TAAR1 antagonist: 3.5; OX1R antag-1: -18.9; OX1R antag-2: 68.4*; TAAR1 ag: -0.7; GPR7 antagonist: -3.5; CHO parental Ca: -14.4

How did Nc1cc2c3c(cccc3c1)C(=O)N(CCN1CCCC1)C2=O do in these assays?
TAAR1 antagonist: 4.5; OX1R antag-1: 4.0; OX1R antag-2: 42.8*; TAAR1 ag: -1.0; GPR7 antagonist: 15.0; CHO parental Ca: 0.2

How did CCCCc1c(-c2ccccc2OC)ncn1Cc1cccc(-c2ccccc2)c1 do in these assays?
TAAR1 antagonist: 51.3*; TAAR1 ag: 8.4

What do the screens show for `Cc1c(N2C(=O)/C(=C\c3ccc(N(C)C)cc3)N(C)C2=S)c(=O)n(-c2ccccc2)n1C`?
TAAR1 antagonist: 3.4; OX1R antag-1: 24.3; OX1R antag-2: 64.4*; TAAR1 ag: 3.7; GPR7 antagonist: -2.1; CHO parental Ca: 18.7

Results for CN(C=[N+](C)C)c1cccc2c1C(=O)c1ccccc1C2=O ?
TAAR1 antagonist: -2.8; OX1R antag-1: -12.4; OX1R antag-2: 75.3*; TAAR1 ag: 1.0; GPR7 antagonist: -9.9; CHO parental Ca: -2.4

Results for Nc1cc(Cl)ccc1C(=O)OCC(=O)N1CCOCC1 ?
TAAR1 antagonist: -6.0; OX1R antag-1: -26.8; OX1R antag-2: 10.7; TAAR1 ag: 1.7; GPR7 antagonist: -9.6; CHO parental Ca: 8.3

What do the screens show for `Cc1ccc(S(=O)(=O)c2ccc(NC(=O)c3c(F)cccc3F)cc2)cc1`?
TAAR1 antagonist: 14.2; OX1R antag-1: -16.0; OX1R antag-2: 0.3; TAAR1 ag: 20.8; GPR7 antagonist: 18.5; CHO parental Ca: -3.4

How did Cc1ccc(N=Cc2nc(-c3ccc(C)cc3)oc2O)cc1 do in these assays?
TAAR1 antagonist: 15.8; TAAR1 ag: 0.8; GPR7 antagonist: 1.8

What do the screens show for `CC1=Nc2ccccc2/C1=C/c1nc(-c2ccc(C)s2)oc1O`?
TAAR1 antagonist: 53.7*; OX1R antag-1: 67.8*; OX1R antag-2: 15.8; TAAR1 ag: 38.0*; GPR7 antagonist: 14.0; CHO parental Ca: 43.4*

How did CCn1c(SCC(=O)c2ccc3ccccc3c2)nnc1-c1ccco1 do in these assays?
TAAR1 antagonist: 2.2; OX1R antag-1: -3.4; OX1R antag-2: 73.6*; TAAR1 ag: 3.6; GPR7 antagonist: -6.6; CHO parental Ca: -8.9

Results for O=C(NCc1ccccc1Cl)c1cc(C(=O)C2CC2)c[nH]1 ?
TAAR1 antagonist: -38.7; OX1R antag-1: -11.2; OX1R antag-2: 6.4; TAAR1 ag: 7.2; GPR7 antagonist: -0.6; CHO parental Ca: 6.9

Results for Brc1cc(Br)c2nc(-c3cccs3)ccc2c1 ?
TAAR1 antagonist: -25.0; OX1R antag-1: -15.1; OX1R antag-2: 11.7; TAAR1 ag: 7.6; GPR7 antagonist: -4.0; CHO parental Ca: -12.6

How did CCC1CCCCN1C(=O)c1noc(C(C)C)c1[N+](=O)[O-] (centres undefined) do in these assays?
TAAR1 antagonist: -6.6; OX1R antag-1: -18.9; OX1R antag-2: 23.6; TAAR1 ag: 5.1; GPR7 antagonist: 19.3*; CHO parental Ca: -3.2

Results for O=C(CCNS(=O)(=O)c1cccc2nsnc12)NCc1ccccc1 ?
TAAR1 antagonist: -27.4; OX1R antag-1: -16.5; OX1R antag-2: 76.6*; TAAR1 ag: 3.9; GPR7 antagonist: -9.2; CHO parental Ca: -0.7
